Converted amounts (≈) assume the structure as drawn.

Assay [1] concerns B16. As to the kind of experiment: Compound was evaluated for antiproliferative activity against B16 mouse melanoma cells *= Partially precipitated in DMSO. The assay is classed as functional, cell-based. Summed up: (§1)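 B16 mouse melanoma cells (EMEM, 10% FCS, 37 °C, 5% CO2) plated at 200 cells/dish, adhered 20 h, then exposed 24 h to increasing drug concentrations. Drug medium removed, PBS wash, 12 days regrowth in fresh medium.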

Another assay relates to Bacillus cereus. As to the kind of experiment: Antimicrobial activity on Bacillus cereus. The assay is classed as functional.
Assay [2] has as its target Protein kinase C alpha type (Homo sapiens, UniProt P17252). As to the kind of experiment: Inhibition of Protein Kinase C(PKC). Summed up: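 Procedure a: PKC (0.5 μg/mL) with histone IIIs (2.4 mg/mL), 10 μM ATP plus [γ32P]ATP, 10 mM MgCl2, 0.1 mM CaCl2, phosphatidylserine and diacylglycerol (10 mg/mL each), 50 mM Tris pH 7.5, at 30 °C for 12 min. TCA precipitation, histone-bound 32P counted by scintillation; triplicate.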

The subject of a further assay is P388. As to the kind of experiment: Antiproliferative activity against P388 Murine Leukemia cells. The assay is classed as functional, cell-based. To be noted: Mus musculus.
Assay [3] deals with B16. As to the kind of experiment: Antiproliferative activity against B16 mouse melanoma cells. It is filed as functional, cell-based. Summed up: as §1
The subject of assay [4] is Mus musculus. As to the kind of experiment: Antitumor activity against mice with B16 melanoma was assessed from the ratio of median survival time of treated animals (T) to controls animals, at 16 mg/Kg. It is filed as functional. Summed up:
(§2)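 Male B6D2F1 mice given 0.5 × 10⁶ B16 melanoma cells subcutaneously on the dorsum on day 0 (cells maintained in MEM culture). Drug given intraperitoneally on days 1, 5 and 9. Controls received DMSO–olive oil solvent. Six mice per treated group, 12 controls. Median survival time compared with controls, reported as oncostatic index T/C × 100.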

Assay [5] deals with Mus musculus. In words: Antitumor activity against mice with B16 melanoma was assessed from the ratio of median survival time of treated animals (T) to controls animals, at 2 mg/Kg. It is filed as functional. Summed up: as §2
The test system of assay [6] is Mus musculus. As to the kind of experiment: Antitumor activity against mice with B16 melanoma was assessed from the ratio of median survival time of treated animals (T) to controls animals, at 64 mg/Kg. The assay is classed as functional. Summed up: as §2
In assay [7] the test system is Mus musculus. In words: Antitumor activity against mice with P388 leukemia cell was assessed from the ratio of median survival time of treated animals (T) to controls animals, at 16 mg/Kg. The assay is classed as functional. Summed up:
(§3)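 Male B6D2F1 mice injected intraperitoneally with 1×10^6 P388 leukemia cells on day 0 (line kept by weekly intraperitoneal passage in male DBA/2 mice). Drug given intraperitoneally on days 1, 5 and 9. Controls received DMSO–olive oil solvent. Six mice per treated group, 12 controls. Median survival time compared with controls, reported as oncostatic index T/C × 100.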

In assay [8] the test system is Mus musculus. In words: Antitumor activity against mice with P388 leukemia cell was assessed from the ratio of median survival time of treated animals (T) to controls animals, at 2 mg/Kg. The assay is classed as functional. Summed up: as §3
For assay [9], the system named is Mus musculus. As to the kind of experiment: Antitumor activity against mice with P388 leukemia cell was assessed from the ratio of median survival time of treated animals (T) to controls animals, at 64 mg/Kg. It is filed as functional. Summed up: as §3
Assay [10] relates to Mus musculus. In words: In vivo efficacy study on mice with P388 Leukemia Cells determined after administration of 16 mg/kg/day dosage. The assay is classed as functional. Summed up:
as §3

Assay [11] concerns Mus musculus. In words: In vivo efficacy study on mice with P388 Leukemia Cells determined after administration of 2 mg/kg/day dosage. The assay is classed as functional. Summed up: as §3
For assay [12], the system named is Mus musculus. In words: In vivo efficacy study on mice with P388 Leukemia Cells determined after administration of 64 mg/kg/day dosage. The assay is classed as functional. Summed up:
as §3

The subject of assay [13] is Mus musculus. As to the kind of experiment: In vivo efficacy study on mice with B16 Melanoma cells determined after administration of 2 mg/kg/day dosage. It is filed as functional, Melanoma cell. Summed up:
as §2

In assay [14] the test system is Mus musculus. In words: In vivo efficacy study on mice with B16 Melanoma cells determined after administration of 64 mg/kg/day dosage. The assay is classed as functional, Melanoma cell. Summed up:
as §2

For assay [15], the system named is Mus musculus. As to the kind of experiment: In vivo efficacy study on mice with B16 Melanoma cells determined after administration of 16 mg/kg/day dosage. It is filed as functional, Melanoma cell. Summed up: as §2
A short description of assay [16]: Inhibition of Protein Kinase A (PKA). Summed up:
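PKA (1 μg/mL) phosphorylating histone IIa (1 mg/mL) with 10 μM ATP plus [γ32P]ATP, 5 mM MgCl2, 50 mM Tris pH 7.0, at 30 °C for 12 min. Stopped with 12% TCA with BSA carrier, reprecipitated. 32P incorporated into histone counted by scintillation; triplicate.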

As to `NNC(=O)NN1C(=O)c2c(c3c4ccccc4[nH]c3c3[nH]c4ccccc4c23)C1=O`, the IC50 (as a rule, the midpoint of a concentration-inhibition curve) in the assay on B16 [1] was 75 µM; in assay [2] it was 78 µM; in the assay on P388 it was above 10 µM. Further, in the assay with Bacillus cereus, the minimum inhibitory concentration (MIC) (commonly the least concentration at which growth counts as inhibited) stood at 50 µg/mL (≈ 126 µM).

Consider `O=C1NCc2c1c1c3ccccc3[nH]c1c1[nH]c3ccccc3c21` [STAUROSPORINONE], for which the results for the IC50 (in the assay on B16 [3]; in assay [16]; in the assay with P388) were 4.8 µM, 25.7 µM and 4 µM, respectively. This compound displayed a minimum inhibitory concentration (MIC) in the assay with Bacillus cereus above 50 µg/mL. For the same compound, the “T/C x100” value in the assay with Mus musculus [4] is reported as 122; with Mus musculus [5], 94; in the assay with Mus musculus [6] it was 106; in the assay on Mus musculus [7] it was 100; with Mus musculus [8], 100; with Mus musculus [9] it was 104. The “Mean survival in days” value was found to be 11 in the assay on Mus musculus [10]; 11 in the assay with Mus musculus [11]; 11.5 in the assay with Mus musculus [12]; 23 in the assay on Mus musculus [13]; 26 with Mus musculus [14]; 30 with Mus musculus [15].

The record behind these values is ChEMBL document CHEMBL1129573, “Structure-activity relationships in a series of substituted indolocarbazoles: topoisomerase I and protein kinase C inhibition and antitumoral and antimicrobial properties” (J Med Chem, 1996).
